# iPSC survival up: enhancers of single-cell hiPSC survival, primary screen, ATPlite luminescence; 100% = ROCK inhibitor wells, 0% = DMSO; survival enhancement, % at 20 µM; 360,000 compounds, 0.044% hits; in the data active = survival enhancement above about 18%;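 also: cells exposed to compounds for 16 hours before the ATP read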
# GRIN3A LBD mod: binders of NR3A ligand-binding domain, primary screen, biophysical, differential scanning fluorimetry, uHTS | Tm shift relative to glycine control, % at 25 µM | NR3A LBD differential scanning fluorimetry, Tm shift; 0% = protein alone, 100% = glycine-bound protein | 340,000 compounds, 2.5% hits | Glutamate receptor ionotropic, NMDA 3A (GRIN3A) ligand-binding domain;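 active = melting temperature shift of at least 10% of the positive control shift, at one fixed dose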
# H9c2 protect: cardioprotection against H2O2-induced cell death, primary screen, uHTS, H9c2 cells, ATPLite luminescence. H9c2 cardiomyocytes, H2O2 injury protection, 2 h. 360,000 compounds, 0.63% hits. protection from H2O2 cell death, % at 20 µM;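 active = compounds giving at least 50% protection of heart cells from peroxide-induced death in the single-dose screen, raw or plate-pattern-corrected value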;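 also: 0% = DMSO wells with peroxide and 100% = DMSO wells without peroxide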
# Arrestin-AP2 inh: inhibitors of beta-arrestin/AP2 binding, primary screen, biochemical, GPCR trafficking, flow cytometry; inhibition, % at 10 µM; 340,000 compounds, 0.31% hits; beta-arrestin 1 C-terminal peptide binding to AP2 beta2-adaptin appendage (human); AID 504490, 2011; FITC-arrestin peptide / GST-AP2 beads; AP2 beta2 appendage carries R879A mutation;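 active = inhibition above a set limit, near 3 SD of compounds lacking own fluorescence, cut at about 54% in these data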;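 also: plate controls were DMSO wells for no effect and 5 µM unlabelled arrestin peptide for full effect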
#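 Material – AP2 appendage R879A on GSH beads · Buffer or medium – PBS with 0.05% Tween 20 and 0.1% BSA · Probe or stimulus – fluorescein-tagged arrestin peptide at 50 nM final · Incubation – compound with beads 12 min RT, then probe 1 h RT · Detection – high-throughput flow cytometry of beads, ex 488, em 535 nm · Evaluation – percent response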
# FAS TE block: FAS thioesterase domain inhibitors, primary screen, biochemical, fluorescence intensity, uHTS; recombinant FAS-TE, OMFH fluorogenic substrate, fluorescence endpoint; AID 602261, 2012; inhibition, % at 15 µM; Fatty acid synthase (Homo sapiens), P49327; 360,000 compounds, 0.67% hits;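 active = compounds whose normalised, plate-corrected inhibition of enzyme fluorescence in the single-dose primary screen is 50% or more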;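 also: 0% = DMSO with enzyme and 100% = substrate without enzyme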
# SENP1 FRET inh: human SENP1 catalytic domain inhibitors, primary screen, biochemical, FRET, uHTS; inhibition, % at 10 µM; Sentrin-specific protease 1 (Homo sapiens), Q9P0U3; AID 624204, 2012; 360,000 compounds, 0.21% hits; recombinant SENP1 catalytic domain, CyPet-SUMO1-YPet FRET cleavage;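 active = inhibition at least 30% at 10 µM, raw YFP signal under a set limit, fluorescence ratio 0.5 to 1.5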;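 also: 0% = enzyme with DMSO and 100% = no enzyme wells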
#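 Test system: hSENP1 catalytic domain, recombinant; Amount: 20 pM final SENP1 enzyme; Medium: Tris pH 8 buffer plus EDTA, NaCl, BME, BSA, NP40, catalase; Schedule: 50 min enzyme reaction, room temperature, light-protected; Technique: FRET fluorescence in CFP and YFP emission channels; Controls: no-enzyme wells low, DMSO-plus-enzyme wells high control.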
# Starred values were filed as active, the others as inactive; / = no result shown. A selection: hits, their analogues and other compounds. The true share with any hit is near 4%.
SMILES,iPSC survival up,GRIN3A LBD mod,H9c2 protect,Arrestin-AP2 inh,FAS TE block,SENP1 FRET inh
Cc1cnc(CNC(=O)c2csc([C@@H]3O[C@H](CO)[C@H](O)[C@H](O)[C@H]3O)n2)cn1,-4,/,1,/,-8,-2
N#C/C(=C\c1ccc(Cl)cc1)c1nc(-c2ccco2)cs1,-1,-5,-12,-5,20,-48
COC(=O)CSc1nc(C)cc(C)c1C#N,0,-1,6,1,1,-1
O=c1cc(-c2ccccc2)cc(-c2ccccc2)n1O,10,-4,63*,5,-4,2
Cc1cc(=O)oc2cc(OCC(=O)NC3CCCC3)ccc12,0,-3,0,4,2,-1
O=C(Nc1cccc(Cl)c1)c1ccc2ncsc2c1,0,34*,-3,-2,0,1
O=C(COc1ccc(Cl)cc1)Nc1cc(NC(=O)COc2ccc(Cl)cc2)cc(C(=O)O)c1,0,12*,0,-6,16,1
COc1ccc(C#CC2=CC(=O)CC(C)(C)C2)cc1,7,/,-14,/,8,-2
CCC1([N+](=O)[O-])COC(c2ccc(Cl)cc2)OC1 (stereo not drawn),-4,0,-4,2,6,0
Nc1nc(Cl)cc(N2CCC(c3cc(-c4ccc(Cl)cc4)n[nH]3)CC2)n1,0,17*,-23,33,29,-1
O=C(COC(=O)c1c2c(nc3ccccc13)/C(=C\c1cccs1)CCC2)Nc1ccccc1,0,17*,14,18,36,-51
C=CCCC(=O)Nc1nc(C)c(-c2csc(Nc3ccc(Cl)cc3Cl)n2)s1,-1,12*,-10,-3,16,-18
COc1cccc(/C=C2\SC(=O)NC2=O)c1OCc1ccc(C(=O)O)cc1,0,15*,8,4,-7,2
CC1(C)CC(=O)C(N=Nc2cc(Cl)c(Cl)c(Cl)c2)=C(O)C1,0,3,2,-8,-2,2
COC(=O)[C@]1(Cc2ccccc2)N[C@H](CN(C)S(=O)(=O)c2ccc(C(C)(C)C)cc2)[C@@H]2C(=O)N(C)C(=O)[C@@H]21,0,15*,4,-10,18,2
O=C(CCC(=O)N/N=C/c1cc(Cl)cc(Cl)c1O)NCc1ccccc1,-1,-6,52*,4,29,-29
COc1cc(CNC(=O)c2cc(-c3cc(Cl)ccc3OC)n[nH]2)cc(OC)c1,5,/,4,/,30,-1
COc1ccc(CCCNC(=O)C2Cc3c(-c4cccc(NC(C)=O)c4)ccnc3O2)cc1 (stereo not drawn),-2,/,3,/,-3,0
Cc1ccc(C)c(NC(=O)c2ccccc2NS(=O)(=O)c2cc([N+](=O)[O-])ccc2C)c1,3,17*,-23,-1,40,1
CC1Cc2cc(/C=C3/SC(=S)NC3=O)ccc2O1 (stereo not drawn),0,-3,-11,-9,18,-14
CNC(=O)c1ccc(NC(=O)/C=C/c2cccc(F)c2)cc1,0,14*,2,9,-5,-1
O=C(CN1CCN(c2ccccc2F)CC1)c1ccc(O)c(O)c1,0,-2,53*,-7,-2,-2
Cn1c(NCCN2CCCC2)nc2cc(-c3cccc(C(F)(F)F)c3)sc2c1=O,-1,/,-18,/,-8,2
CCc1nc2ccc(C(=O)NCCN3CCNC3=O)cn2c1N(C)CCC(C)C,3,/,2,/,0,-5
CN(C)c1ncnc2c1ncn2[C@H]1CN(C2CCCC2)C[C@@H](CO)O1,1,/,10,/,-8,1
SMILES,iPSC survival up,GRIN3A LBD mod,H9c2 protect,Arrestin-AP2 inh,FAS TE block,SENP1 FRET inh
CCCc1cc(=O)oc2c(CNc3ccc(OCC)cc3)c(O)ccc12,2,1,59*,-5,4,-30
O=C(Nc1ccc2c(c1)OCCO2)C1c2ccccc2OCC(=O)N1Cc1ccco1 (stereo not drawn),1,/,/,/,-8,1
O=C(COC(=O)COc1ccccc1)Nc1cccc([N+](=O)[O-])c1,2,-2,20,-21,1,4
C/C=C/c1cccc(-c2nc(C(=O)NC3CCCC3)cc3c2[C@@H](CCO)N(S(=O)C(C)(C)C)C3)c1 (stereo partly drawn),0,/,11,/,-4,-17
CCOC(=O)c1snc(-c2ccc(F)cc2)c1N,-1,14*,-8,-7,2,0
COc1ccc(/C=C/C(=O)Nc2cc(C(F)(F)F)ccc2Cl)cc1,0,15*,-5,2,19,3
Cc1ccc(-c2csc(Nc3ccccn3)n2)cc1,-1,-3,-22,19,18,1
Cc1ccc(OCCC(=O)OCC(=O)N2CCN(S(=O)(=O)c3ccc(Cl)cc3)CC2)cc1,0,/,-9,0,14,3
CCCc1c(C)c2ccc(OCC(C)=O)cc2oc1=O,0,12*,0,3,-12,2
O=C(Oc1cccc(/C=N/Nc2nc(N3CCOCC3)nc(N3CCOCC3)n2)c1)c1ccco1,0,-1,25,-10,4,2
CCOc1cccc(-c2cnc3cccnn23)c1,-1,/,-6,/,-5,-53
O=C(Nc1ccc(N=Nc2ccccc2)cc1)c1ccccc1Cl,-1,15*,-12,10,10,2
CCCC(=O)N1CCC1(C)C(=O)NS(=O)(=O)c1cc2c(cc1C)CCCS2(=O)=O (stereo not drawn),-2,/,1,/,-7,2
COc1ccc2nc(NC(=O)c3ccc(F)cc3)sc2c1,0,10*,-4,-3,1,2
Nc1[nH]c(C(=O)c2ccccc2)c(-c2ccccc2C(F)(F)F)c1C(=O)NCc1ccc(F)cc1,-1,/,/,/,-7,1
O=C(CCc1nc2ccccc2c(=O)[nH]1)NNC(=O)c1ccccc1Cl,0,0,56*,-1,-3,-14
NS(=O)(=O)c1ccc(NC(=O)c2ccc(-c3ccccc3)cc2)cc1,0,2,5,5,-4,3
COCCCN1C(=O)C(CC(=O)NC(c2ccccc2)c2ccccc2)CC(C(=O)N2CCCCCC2)=C1C (stereo not drawn),-2,/,/,/,-4,-3
CN(C)c1ccc2nc3c(=O)[nH]c(=O)nc-3n(CC(O)C(O)C(O)CO)c2c1 (stereo not drawn),0,-411,10,-19,-67,60*
CCN(CC)C(=O)CSc1nc2sc(C)c(C)c2c(=O)[nH]1,4,0,44,-3,2,-9
C=CCC(CC(O)COCCC)C(=O)NNC(=S)Nc1ccccc1 (stereo not drawn),1,10*,-7,19,-4,2
CCC(c1nnnn1Cc1ccco1)N(Cc1cc2cc(C)cc(C)c2[nH]c1=O)CC1CCCO1 (stereo not drawn),0,0,62*,25,0,-16

# From PubChem
